Reference: ChEMBL document CHEMBL5108008, “Drug screening approach against mycobacterial fatty acyl-AMP ligase FAAL32 renews the interest of the salicylanilide pharmacophore in the fight against tuberculosis” (Bioorg Med Chem, 2022)
In brackets after ≈: the same amount, converted by molar mass. Structures can show the parent of a compound that is named as a salt.

Key:
[1] = test system: Mycobacterium tuberculosis; assay: Antimicrobial activity against Mycobacterium tuberculosis H37Rv incubated for 24 hrs and measured by MTT assay; format: functional
Procedure, shortened: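 Pellicle-grown Mtb bacilli were vortexed with glass beads, clumps removed by slow spin, and set to A600 0.1 in 7H9/0.2% glycerol. 2 µL compound in DMSO (1 mM, or 2-fold serial dilutions) went into 100 µL broth with 100 µL bacteria. Plates ran 6 d at 37 °C, then MTT (1 mg/mL) for 24 h, SDS solubilisation and A570. MIC was the lowest concentration inhibiting growth versus the untreated control.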

[2] = target: T1, Long-chain-fatty-acid--AMP ligase FadD32 (Mycobacterium tuberculosis (strain ATCC 25618 / H37Rv)) (UniProt O53580); assay: Binding affinity to Mycobacterium tuberculosis FAAL32 assessed as change in melting temperature at 2.5 uM by NanoDSF assay
T1 sequence (whole entry): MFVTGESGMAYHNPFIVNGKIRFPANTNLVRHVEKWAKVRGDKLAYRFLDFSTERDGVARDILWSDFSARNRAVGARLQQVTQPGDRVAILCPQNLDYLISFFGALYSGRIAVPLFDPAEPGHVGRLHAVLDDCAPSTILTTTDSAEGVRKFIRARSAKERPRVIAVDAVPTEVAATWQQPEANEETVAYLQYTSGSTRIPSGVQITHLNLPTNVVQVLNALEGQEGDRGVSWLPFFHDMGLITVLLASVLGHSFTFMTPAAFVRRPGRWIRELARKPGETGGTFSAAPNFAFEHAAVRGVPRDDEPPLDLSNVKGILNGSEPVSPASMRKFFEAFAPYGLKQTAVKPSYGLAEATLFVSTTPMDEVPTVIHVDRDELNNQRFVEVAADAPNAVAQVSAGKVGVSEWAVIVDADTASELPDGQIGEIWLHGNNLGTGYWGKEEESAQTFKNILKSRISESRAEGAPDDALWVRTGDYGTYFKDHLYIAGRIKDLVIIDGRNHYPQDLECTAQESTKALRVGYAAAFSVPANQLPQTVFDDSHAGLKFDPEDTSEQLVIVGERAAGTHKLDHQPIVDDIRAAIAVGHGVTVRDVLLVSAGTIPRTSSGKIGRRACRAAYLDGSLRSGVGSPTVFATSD
Procedure, shortened: (§1)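 nanoDSF used 0.5 µM purified FAAL32 with ligand at 0.5–10 µM in 50 mM HEPES pH 7.5, 500 mM NaCl, 5% DMSO. Samples sat 5 min at RT, then were heated 20–70 °C at 1 °C/min. Tm came from the F350/F330 fluorescence ratio; the DMSO-only protein was the reference.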

[3] = target: T2, Long-chain-fatty-acid--AMP ligase FadD32 (Mycobacterium tuberculosis (strain ATCC 25618 / H37Rv), UniProt O53580); assay: Inhibition of Mycobacterium tuberculosis FAAL32 using AMPC12 as substrate incubated for 50 mins and measured by spectrophotometric assay
T2 sequence (O53580 whole entry): T1 sequence (whole entry)
Procedure, shortened: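 Purified Mtb FAAL32 was run with lauric acid and ATP in HEPES pH 7.5, MgCl2, DTT and detergent. Pyrophosphatase coupling converted released PPi to Pi, read after 50 min as A630 with a phosphate colour reagent against a Pi calibration curve. Compounds (final 0.5–66 µM, DMSO) were added before the enzyme. IC50 came from a sigmoidal fit of percent inhibition.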

[4] = target: T1, Long-chain-fatty-acid--AMP ligase FadD32 (Mycobacterium tuberculosis (strain ATCC 25618 / H37Rv)); assay: Binding affinity to Mycobacterium tuberculosis FAAL32 assessed as change in melting temperature at 5 uM by NanoDSF assay; procedure, shortened: as §1

| Molecule | MIC [1] | also measured |
| --- | --- | --- |
| O=C(O)c1cn(C2CC2)c2cc(N3CCNCC3)c(F)cc2c1=O [CIPROFLOXACIN] | 1.25 µM (≈ 0.414 µg/mL) | – |
| O=C(Nc1ccc(Oc2ccc(Cl)cc2)c(Cl)c1)c1cc(I)cc(I)c1O [RAFOXANIDE] | 0.08 µM (≈ 0.0501 µg/mL) | ΔTm [2]: 2.7 °C |
| VERTEPORFIN | > 1 µM | – |
| Clc1ccc(COC(Cn2ccnc2)c2ccc(Cl)cc2Cl)c(Cl)c1 (stereo unspecified) [MICONAZOLE] | > 1 µM | – |
| NNC(=O)c1ccncc1 [ISONIAZID] | 0.6 µM (≈ 0.0823 µg/mL) | – |
| Cc1cc(C(C#N)c2ccc(Cl)cc2)c(Cl)cc1NC(=O)c1cc(I)cc(I)c1O (stereo unspecified) [CLOSANTEL] | 0.08 µM (≈ 0.053 µg/mL) | IC50 [3]: 7.7 µM; ΔTm [4]: 2.7 °C |
| Oc1c(Cl)cc(Cl)c(Cl)c1Cc1c(O)c(Cl)cc(Cl)c1Cl [HEXACHLOROPHENE] | 0.08 µM (≈ 0.0326 µg/mL) | – |
| O=C(Nc1cc(Cl)cc(Cl)c1O)c1c(O)c(Cl)cc(Cl)c1Cl [OXYCLOZANIDE] | 0.32 µM (≈ 0.128 µg/mL) | – |
| CC(=O)Oc1ccccc1C(=O)Nc1ncc([N+](=O)[O-])s1 [NITAZOXANIDE] | 10 µM (≈ 3.07 µg/mL) | – |
| CCCCCCCCCCCCCCCC[N+](C)(C)CCN(Cc1ccc(OC)cc1)c1ncccn1 [THONZONIUM BROMIDE] | > 1 µM | – |
| CCCCC(CC)CNC(=N)NC(=N)NCCCCCCNC(=N)NC(=N)NCC(CC)CCCC (stereo unspecified) [ALEXIDINE DIHYDROCHLORIDE] | > 1 µM | – |
| O=C(Nc1ccc([N+](=O)[O-])cc1Cl)c1cc(Cl)ccc1O [NICLOSAMIDE] | < 0.4 µM | – |
| CC(C)(O)c1ccccc1CC[C@@H](SCC1(CC(=O)O)CC1)c1cccc(/C=C/c2ccc3ccc(Cl)cc3n2)c1 [MONTELUKAST] | > 1 µM | – |
